# Experimental data collected from several papers.
# Lines come from different studies, so protocols differ.
SMILES,system,conditions,measurement,value
CC(=Nc1ccc(N=Cc2cnccn2)cc1)N(C)C,"male Sprague-Dawley rat, plasma","intravenous, 20 mg/kg",AUC(0-t),254 ng·h/mL
O=C(C=Cc1ccccc1)Nc1cc(-c2ccnc(N3CCC(O)CC3)c2)ccn1,"female Sprague-Dawley rat, plasma","intravenous, 5 mg/kg",AUC(0-inf),375 ng·h/mL
C[C@H]1[C@@H](O)O[C@@H]2O[C@@]3(C)CC[C@H]4[C@H](C)CC[C@@H]1[C@@]24OO3,"Sprague-Dawley rat, plasma","oral, 10 mg/kg",AUC(0-inf),205 ng·h/mL
N#C[C@@]12C[C@@H]1[C@@H](n1cnc3c(N[C@@H](C4CCC4)C4CC4)nc(I)nc31)[C@H](O)[C@@H]2O,"male Wistar rat, plasma","oral, 3 mg/kg",AUC(0-t),66.4 ng·h/mL
COc1ccc2cc3n(c(=O)c2c1OC)CCc1cc2c(cc1-3)OCO2,"male Sprague-Dawley rat, blood","oral, 50 mg/kg",AUC(0-t),701 ng·h/mL
O=C1c2ccncc2C(=O)c2c1[nH]c1ccccc21,"rat, plasma","intravenous, 1 mg/kg, single dose",AUC(0-inf),1.43 µM·h
O=C1CC[C@H](N2Cc3cc(N4CCN(CC5CCN(c6ccc([C@@H]7c8ccc(O)cc8CC[C@@H]7c7ccccc7)cc6)CC5)CC4)ccc3C2=O)C(=O)N1,"female Sprague-Dawley rat, plasma","oral, 20 mg/kg, fed",AUC(0-t),18400 ng·h/mL
CC1(CN)CCN(c2cnc3c(Sc4ccncc4Cl)n[nH]c3n2)CC1,"male Sprague-Dawley rat, plasma","intravenous, 2 mg/kg",AUC,151 ng·h/mL
